Experimental data taken from ChEMBL document CHEMBL1817558, “Design, synthesis and antimicrobial activity of chiral 2-(substituted-hydroxyl)-3-(benzo[d]oxazol-5-yl)propanoic acid derivatives” (2011).
Values after ≈ are worked out from the molar mass of the structure shown.

How the values were obtained:
Assay type in all cases: functional
Escherichia coli = assay: Antibacterial activity against Escherichia coli ATCC 11303 after 24 hrs by NCCLS M7-A6 broth dilution method; settings: ATCC 11303, 24 h
Procedure, shortened: (§1)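 Broth microdilution MIC per NCCLS. The 4 mg/mL DMSO stock was diluted in Mueller-Hinton broth with inoculum at 10^5 CFU/mL. Twofold serial dilutions gave final concentrations of 200 to 0.39 µg/mL. Incubation was 24 h at 37 °C, and cultures were streaked on plates to check clarity. MIC was the lowest concentration giving a clear well. Controls were medium-only and DMSO-only inoculated broth.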

Staphylococcus aureus [1] = assay: Antibacterial activity against Staphylococcus aureus ATCC 10832 after 24 hrs by NCCLS M7-A6 broth dilution method; settings: ATCC 10832, 24 h
Procedure, shortened: (§2)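 96-well microtitre broth dilution in Mueller-Hinton broth, inoculum 10^5 CFU/mL. Compounds dissolved in DMSO at 4 mg/mL, then twofold serial dilution giving final 200 down to 0.39 µg/mL. Incubated 24 h at 37 °C. Cultures streaked on plates to check clarity; MIC taken as lowest concentration leaving the well clear. DMSO-only solvent control run at matching dilutions.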

Staphylococcus aureus [2] = assay: Antibacterial activity against methicillin-resistant Staphylococcus aureus ATCC 700699 after 24 hrs by NCCLS M7-A6 broth dilution method; settings: ATCC 700699, 24 h; procedure, shortened: as §2
Bacillus subtilis = assay: Antibacterial activity against Bacillus subtilis ATCC 33712 after 24 hrs by NCCLS M7-A6 broth dilution method; settings: ATCC 33712, 24 h; procedure, shortened: as §1
Candida albicans = assay: microbe, parasite or virus in culture; settings: ATCC 10231, 24 h

| Structure (SMILES) | MIC (Escherichia coli) [µg/mL] | MIC (Staphylococcus aureus [1]) [µg/mL] | MIC (Staphylococcus aureus [2]) [µg/mL] | MIC (Bacillus subtilis) [µg/mL] | MIC (Candida albicans) [µg/mL] |
| --- | --- | --- | --- | --- | --- |
| Cc1oc(-c2ccccc2)nc1CCCc1nc2cc(C[C@H](Oc3ccc(Cl)cc3)C(=O)O)ccc2o1 | 25 (≈ 48.4 µM) | 6.25 (≈ 12.1 µM) | 6.25 (≈ 12.1 µM) | 12.5 (≈ 24.2 µM) | > 200 |
| Cc1oc(-c2ccccc2)nc1CCCc1nc2cc(C[C@H](Oc3ccccc3)C(=O)O)ccc2o1 | 100 (≈ 207 µM) | 25 (≈ 51.8 µM) | 25 (≈ 51.8 µM) | 25 (≈ 51.8 µM) | > 200 |
| Cc1oc(-c2ccccc2)nc1CCCc1nc2cc(C[C@H](Oc3cccnc3)C(=O)O)ccc2o1 | > 200 | 200 (≈ 414 µM) | 200 (≈ 414 µM) | > 200 | > 200 |
| Cc1oc(-c2ccccc2)nc1CCCc1nc2cc(C[C@H](Oc3cccc4ncccc34)C(=O)O)ccc2o1 | 200 (≈ 375 µM) | 25 (≈ 46.9 µM) | 25 (≈ 46.9 µM) | 50 (≈ 93.7 µM) | > 200 |
| Cc1oc(-c2ccccc2)nc1CCCc1nc2cc(C[C@H](Oc3ccc(F)cc3)C(=O)O)ccc2o1 | 50 (≈ 99.9 µM) | 12.5 (≈ 25 µM) | 12.5 (≈ 25 µM) | 25 (≈ 49.9 µM) | > 200 |
| Cc1oc(-c2ccccc2)nc1CCCc1nc2cc(C[C@H](Oc3cccc(F)c3)C(=O)O)ccc2o1 | 50 (≈ 99.9 µM) | 12.5 (≈ 25 µM) | 12.5 (≈ 25 µM) | 25 (≈ 49.9 µM) | > 200 |
| Cc1oc(-c2ccccc2)nc1CCCc1nc2cc(C[C@H](Oc3cc(F)c(F)c(F)c3)C(=O)O)ccc2o1 | 25 (≈ 46.6 µM) | 12.5 (≈ 23.3 µM) | 6.25 (≈ 11.6 µM) | 6.25 (≈ 11.6 µM) | > 200 |
| Cc1oc(-c2ccccc2)nc1CCCc1nc2cc(C[C@H](Oc3ccc(Br)cc3)C(=O)O)ccc2o1 | 12.5 (≈ 22.3 µM) | 3.12 (≈ 5.56 µM) | 3.12 (≈ 5.56 µM) | 6.25 (≈ 11.1 µM) | > 200 |
| Cc1oc(-c2ccccc2)nc1CCCc1nc2cc(C[C@H](Oc3ccccc3Br)C(=O)O)ccc2o1 | 50 (≈ 89.1 µM) | 25 (≈ 44.5 µM) | 25 (≈ 44.5 µM) | 50 (≈ 89.1 µM) | > 200 |
| Cc1oc(-c2ccccc2)nc1CCCc1nc2cc(C[C@H](Oc3ccc(Cl)cc3Cl)C(=O)O)ccc2o1 | 6.25 (≈ 11.3 µM) | 3.12 (≈ 5.66 µM) | 1.56 (≈ 2.83 µM) | 3.12 (≈ 5.66 µM) | > 200 |
| Cc1oc(-c2ccccc2)nc1CCCc1nc2cc(C[C@H](Oc3cccc(I)c3)C(=O)O)ccc2o1 | 25 (≈ 41.1 µM) | 3.12 (≈ 5.13 µM) | 1.56 (≈ 2.56 µM) | 12.5 (≈ 20.5 µM) | > 200 |
| Cc1oc(-c2ccccc2)nc1CCCc1nc2cc(C[C@H](Oc3ccc(I)cc3)C(=O)O)ccc2o1 | 12.5 (≈ 20.5 µM) | 1.56 (≈ 2.56 µM) | 1.56 (≈ 2.56 µM) | 6.25 (≈ 10.3 µM) | > 200 |
| Cc1oc(-c2ccccc2)nc1CCCc1nc2cc(C[C@H](Oc3ccc(C(F)(F)F)cc3)C(=O)O)ccc2o1 | 12.5 (≈ 22.7 µM) | 1.56 (≈ 2.83 µM) | 1.56 (≈ 2.83 µM) | 6.25 (≈ 11.4 µM) | > 200 |
| Cc1oc(-c2ccccc2)nc1CCCc1nc2cc(C[C@H](Oc3ccc(C#N)cc3)C(=O)O)ccc2o1 | 200 (≈ 394 µM) | 50 (≈ 98.5 µM) | 50 (≈ 98.5 µM) | 50 (≈ 98.5 µM) | > 200 |
| CC(=O)c1ccc(O[C@@H](Cc2ccc3oc(CCCc4nc(-c5ccccc5)oc4C)nc3c2)C(=O)O)cc1 | > 200 | 100 (≈ 191 µM) | 100 (≈ 191 µM) | > 200 | > 200 |
| Cc1ccc(O[C@@H](Cc2ccc3oc(CCCc4nc(-c5ccccc5)oc4C)nc3c2)C(=O)O)cc1 | 50 (≈ 101 µM) | 25 (≈ 50.3 µM) | 12.5 (≈ 25.2 µM) | 50 (≈ 101 µM) | > 200 |
| COc1ccc(O[C@@H](Cc2ccc3oc(CCCc4nc(-c5ccccc5)oc4C)nc3c2)C(=O)O)cc1 | 100 (≈ 195 µM) | 25 (≈ 48.8 µM) | 25 (≈ 48.8 µM) | 50 (≈ 97.5 µM) | > 200 |

| Structure (SMILES) | MIC (Escherichia coli) [µg/mL] | MIC (Staphylococcus aureus [1]) [µg/mL] | MIC (Staphylococcus aureus [2]) [µg/mL] | MIC (Bacillus subtilis) [µg/mL] | MIC (Candida albicans) [µg/mL] |
| --- | --- | --- | --- | --- | --- |
| Cc1oc(-c2ccccc2)nc1CCCc1nc2cc(C[C@H](Oc3ccc(C(C)(C)C)cc3)C(=O)O)ccc2o1 | 3.12 (≈ 5.79 µM) | 1.56 (≈ 2.9 µM) | 1.56 (≈ 2.9 µM) | 3.12 (≈ 5.79 µM) | > 200 |
| Cc1oc(-c2ccccc2)nc1CCCc1nc2cc(C[C@H](Oc3ccc(-c4ccccc4)cc3)C(=O)O)ccc2o1 | 3.12 (≈ 5.59 µM) | 1.56 (≈ 2.79 µM) | 1.56 (≈ 2.79 µM) | 3.12 (≈ 5.59 µM) | > 200 |
| Cc1oc(-c2ccccc2)nc1CCCc1nc2cc(C[C@H](Oc3ccc(OCc4ccccc4)cc3)C(=O)O)ccc2o1 | 6.25 (≈ 10.6 µM) | 1.56 (≈ 2.65 µM) | 1.56 (≈ 2.65 µM) | 1.56 (≈ 2.65 µM) | > 200 |
| CO[C@@H](Cc1ccc2oc(CCCc3nc(-c4ccccc4)oc3C)nc2c1)C(=O)O | > 200 | 200 (≈ 476 µM) | 100 (≈ 238 µM) | 200 (≈ 476 µM) | > 200 |
| Cc1oc(-c2ccccc2)nc1CCCc1nc2cc(C[C@H](OC(C)C)C(=O)O)ccc2o1 | 200 (≈ 446 µM) | 50 (≈ 111 µM) | 50 (≈ 111 µM) | 50 (≈ 111 µM) | > 200 |
| Cc1oc(-c2ccccc2)nc1CCCc1nc2cc(C[C@@H](Oc3ccc(C(F)(F)F)cc3)C(=O)O)ccc2o1 | 25 (≈ 45.4 µM) | 12.5 (≈ 22.7 µM) | 6.25 (≈ 11.4 µM) | 12.5 (≈ 22.7 µM) | > 200 |
| Cc1oc(-c2ccccc2)nc1CCCc1nc2cc(C[C@@H](Oc3ccc(C(C)(C)C)cc3)C(=O)O)ccc2o1 | 25 (≈ 46.4 µM) | 12.5 (≈ 23.2 µM) | 12.5 (≈ 23.2 µM) | 12.5 (≈ 23.2 µM) | > 200 |
| Cc1oc(-c2ccccc2)nc1CCCc1nc2cc(C[C@@H](Oc3ccc(-c4ccccc4)cc3)C(=O)O)ccc2o1 | 12.5 (≈ 22.4 µM) | 12.5 (≈ 22.4 µM) | 6.25 (≈ 11.2 µM) | 6.25 (≈ 11.2 µM) | > 200 |
| Cc1oc(-c2ccccc2)nc1CCCc1nc2cc(C[C@@H](Oc3ccc(OCc4ccccc4)cc3)C(=O)O)ccc2o1 | 25 (≈ 42.5 µM) | 25 (≈ 42.5 µM) | 25 (≈ 42.5 µM) | 12.5 (≈ 21.2 µM) | > 200 |
| COC(=O)[C@H](Cc1ccc2oc(CCCc3nc(-c4ccccc4)oc3C)nc2c1)Oc1ccc(-c2ccccc2)cc1 | > 200 | > 200 | > 200 | > 200 | > 200 |
| CO/N=C(\C(=O)N[C@@H]1C(=O)N2C(C(=O)O)=C(COC(C)=O)CS[C@H]12)c1csc(N)n1 [CEFOTAXIME] | 200 (≈ 439 µM) | 3.12 (≈ 6.85 µM) | 3.12 (≈ 6.85 µM) | 0.78 (≈ 1.71 µM) | – |
| CC(C)(O/N=C(\C(=O)N[C@@H]1C(=O)N2C(C(=O)[O-])=C(C[n+]3ccccc3)CS[C@H]12)c1csc(N)n1)C(=O)O [CEFTAZIDIME] | 200 (≈ 366 µM) | 0.78 (≈ 1.43 µM) | 12.5 (≈ 22.9 µM) | 6.25 (≈ 11.4 µM) | – |
| CC1=C(C(=O)O)N2C(=O)[C@@H](NC(=O)[C@H](N)C3=CCC=CC3)[C@H]2SC1 [CEPHRADINE] | 25 (≈ 71.5 µM) | 25 (≈ 71.5 µM) | 50 (≈ 143 µM) | 50 (≈ 143 µM) | – |
| CC(=O)N1CCN(c2ccc(OCC3COC(Cn4ccnc4)(c4ccc(Cl)cc4Cl)O3)cc2)CC1 (stereo not drawn) [KETOCONAZOLE] | – | – | – | – | < 0.39 |
| Clc1ccc(COC(Cn2ccnc2)c2ccc(Cl)cc2Cl)c(Cl)c1.O=[N+]([O-])O (stereo not drawn) [MICONAZOLE NITRATE] | – | – | – | – | 1.56 |
| CC1(C)S[C@@H]2[C@H](NC(=O)Cc3ccccc3)C(=O)N2[C@H]1C(=O)[O-].[Na+] [PENICILLIN G SODIUM] | 0.78 | 3.12 | 3.12 | < 0.39 | – |
